Experimental data published in ChEMBL document CHEMBL1221265, “Synthesis and in vitro antibacterial activity of novel fluoroquinolone derivatives containing substituted piperidines” (Bioorg Med Chem Lett, 2010).
Converted amounts (≈) assume the structure as drawn.

Assays:
[1] = system: Streptococcus pneumoniae; assay: Antibacterial activity against Streptococcus pneumoniae ATCC 49619 after 18 to 24 hrs by agar dilution method; type: functional
Procedure, shortened: (§1)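 Agar dilution done to NCCLS recommendations. Plates incubated 18–24 h at 35 °C. MIC taken as the lowest concentration of compound that gave no visible bacterial growth.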

[2] = system: Staphylococcus epidermidis; assay: Antibacterial activity against methicillin-resistant Staphylococcus epidermidis 08-18 after 18 to 24 hrs by agar dilution method; type: functional
Procedure, shortened: (§2)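 Agar dilution MIC per NCCLS recommendations. MIC is the lowest concentration giving no visible bacterial growth after incubation at 35 °C for 18–24 h.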

[3] = system: Enterococcus faecalis; assay: Antibacterial activity against Enterococcus faecalis ATCC 29212 after 18 to 24 hrs by agar dilution method; type: functional; procedure, shortened: as §1
[4] = system: Enterobacter cloacae; assay: Antibacterial activity against Enterobacter cloacae 45301 after 18 to 24 hrs by agar dilution method; type: functional; procedure, shortened: as §1
[5] = Cytotoxicity against african green monkey Vero cells after 48 hrs by CPE assay; type: cell-based; settings: chlorocebus sabaeus
[6] = system: Escherichia coli; assay: Antibacterial activity against Escherichia coli 26 after 18 to 24 hrs by agar dilution method; type: functional; procedure, shortened: as §1
[7] = system: Shigella sonnei; assay: Antibacterial activity against Shigella sonnei 51592 after 18 to 24 hrs by agar dilution method; type: functional; procedure, shortened: as §1
[8] = system: Pseudomonas aeruginosa; assay: Antibacterial activity against Pseudomonas aeruginosa 17 after 18 to 24 hrs by agar dilution method; type: functional; procedure, shortened: as §1
[9] = system: Klebsiella pneumoniae; assay: Antibacterial activity against Klebsiella pneumoniae 7 after 18 to 24 hrs by agar dilution method; type: functional; procedure, shortened: as §1
[10] = system: Staphylococcus epidermidis; assay: Antibacterial activity against Staphylococcus epidermidis ATCC 12228 after 18 to 24 hrs by agar dilution method; type: functional; procedure, shortened: as §1
[11] = system: Staphylococcus aureus; assay: Antibacterial activity against Staphylococcus aureus ATCC 29213 after 18 to 24 hrs by agar dilution method; type: functional; procedure, shortened: as §1
[12] = system: Staphylococcus aureus; assay: Antibacterial activity against methicillin-resistant Staphylococcus aureus 08-52 after 18 to 24 hrs by agar dilution method; type: functional; procedure, shortened: as §2
[13] = system: Streptococcus pyogenes; assay: Antibacterial activity against Streptococcus pyogenes 06-1 after 18 to 24 hrs by agar dilution method; type: functional; procedure, shortened: as §1

SMILES: CCO/N=C1/CCN(c2c(F)cc3c(=O)c(C(=O)O)cn(CC)c3c2F)CC1(C)CN (configuration not stated)
- MIC [1]: 64 µg/mL (≈ 147 µM)
- MIC [2]: 2 µg/mL (≈ 4.58 µM)
- MIC [3]: 128 µg/mL (≈ 293 µM)
- MIC [4]: 128 µg/mL (≈ 293 µM)
- CC50 at 48 h [5]: 78.8 µg/mL (≈ 180 µM)
- MIC [6]: 16 µg/mL (≈ 36.7 µM)
- MIC [7]: 32 µg/mL (≈ 73.3 µM)
- MIC [8]: 128 µg/mL (≈ 293 µM)
- MIC [9]: 16 µg/mL (≈ 36.7 µM)
- MIC [10]: 4 µg/mL (≈ 9.16 µM)
- MIC [11]: 2 µg/mL (≈ 4.58 µM)
- MIC [12]: 16 µg/mL (≈ 36.7 µM)
- MIC [13]: 64 µg/mL (≈ 147 µM)

SMILES: C[C@H]1COc2c(N3CCN(C)CC3)c(F)cc3c(=O)c(C(=O)O)cn1c23.C[C@H]1COc2c(N3CCN(C)CC3)c(F)cc3c(=O)c(C(=O)O)cn1c23.O [LEVOFLOXACIN]
- MIC [2]: 0.125 µg/mL
- MIC [3]: 0.5 µg/mL
- MIC [4]: 0.125 µg/mL
- CC50 at 48 h [5]: > 1000 µg/mL
- MIC [7]: 1 µg/mL
- MIC [8]: 0.25 µg/mL
- MIC [10]: 0.25 µg/mL
- MIC [11]: 0.125 µg/mL
- MIC [12]: 16 µg/mL
- MIC [13]: 16 µg/mL

SMILES: CO/N=C1/CCN(c2c(F)cc3c(=O)c(C(=O)O)cn(CCF)c3c2F)CC1(C)CN (configuration not stated)
- MIC [1]: 128 µg/mL (≈ 291 µM)
- MIC [2]: 2 µg/mL (≈ 4.54 µM)
- MIC [3]: > 128 µg/mL
- MIC [4]: 64 µg/mL (≈ 145 µM)
- CC50 at 48 h [5]: 315 µg/mL (≈ 715 µM)
- MIC [6]: 8 µg/mL (≈ 18.2 µM)
- MIC [7]: 16 µg/mL (≈ 36.3 µM)
- MIC [8]: 64 µg/mL (≈ 145 µM)
- MIC [10]: 4 µg/mL (≈ 9.08 µM)
- MIC [11]: 2 µg/mL (≈ 4.54 µM)
- MIC [12]: 64 µg/mL (≈ 145 µM)
- MIC [13]: 128 µg/mL (≈ 291 µM)

SMILES: CCO/N=C1/CCN(c2nc3c(cc2F)c(=O)c(C(=O)O)cn3-c2ccc(F)cc2F)CC1(C)CN (configuration not stated)
- MIC [1]: 128 µg/mL (≈ 254 µM)
- MIC [2]: 2 µg/mL (≈ 3.97 µM)
- MIC [3]: > 128 µg/mL
- MIC [4]: 32 µg/mL (≈ 63.6 µM)
- CC50 at 48 h [5]: 78.8 µg/mL (≈ 156 µM)
- MIC [6]: 8 µg/mL (≈ 15.9 µM)
- MIC [7]: 16 µg/mL (≈ 31.8 µM)
- MIC [8]: 128 µg/mL (≈ 254 µM)
- MIC [9]: 64 µg/mL (≈ 127 µM)
- MIC [10]: 4 µg/mL (≈ 7.94 µM)
- MIC [11]: 2 µg/mL (≈ 3.97 µM)
- MIC [12]: 128 µg/mL (≈ 254 µM)
- MIC [13]: 64 µg/mL (≈ 127 µM)

SMILES: CCn1cc(C(=O)O)c(=O)c2cc(F)c(N3CC/C(=N/OC)C(C)(CN)C3)c(F)c21 (configuration not stated)
- MIC [1]: 128 µg/mL (≈ 303 µM)
- MIC [2]: 2 µg/mL (≈ 4.73 µM)
- MIC [3]: 128 µg/mL (≈ 303 µM)
- MIC [4]: 32 µg/mL (≈ 75.8 µM)
- CC50 at 48 h [5]: 315 µg/mL (≈ 746 µM)
- MIC [6]: 8 µg/mL (≈ 18.9 µM)
- MIC [7]: 8 µg/mL (≈ 18.9 µM)
- MIC [8]: 64 µg/mL (≈ 152 µM)
- MIC [9]: 64 µg/mL (≈ 152 µM)
- MIC [10]: 2 µg/mL (≈ 4.73 µM)
- MIC [11]: 1 µg/mL (≈ 2.37 µM)
- MIC [12]: 32 µg/mL (≈ 75.8 µM)
- MIC [13]: 64 µg/mL (≈ 152 µM)

SMILES: CO/N=C1/CCN(c2nc3c(cc2F)c(=O)c(C(=O)O)cn3-c2ccc(F)cc2F)CC1(C)CN (configuration not stated)
- MIC [1]: 64 µg/mL (≈ 131 µM)
- MIC [2]: 2 µg/mL (≈ 4.09 µM)
- MIC [3]: > 128 µg/mL
- MIC [4]: 32 µg/mL (≈ 65.4 µM)
- CC50 at 48 h [5]: 88.4 µg/mL (≈ 181 µM)
- MIC [6]: 8 µg/mL (≈ 16.3 µM)
- MIC [7]: 8 µg/mL (≈ 16.3 µM)
- MIC [8]: 32 µg/mL (≈ 65.4 µM)
- MIC [9]: 128 µg/mL (≈ 262 µM)
- MIC [10]: 2 µg/mL (≈ 4.09 µM)
- MIC [11]: 1 µg/mL (≈ 2.04 µM)
- MIC [12]: 128 µg/mL (≈ 262 µM)
- MIC [13]: 64 µg/mL (≈ 131 µM)

SMILES: CCO/N=C1/CCN(c2nc3c(cc2F)c(=O)c(C(=O)O)cn3C2CC2)CC1(C)CN (configuration not stated)
- MIC [1]: 4 µg/mL (≈ 9.27 µM)
- MIC [2]: 0.25 µg/mL (≈ 0.579 µM)
- MIC [3]: 4 µg/mL (≈ 9.27 µM)
- MIC [4]: 8 µg/mL (≈ 18.5 µM)
- CC50 at 48 h [5]: 44.2 µg/mL (≈ 102 µM)
- MIC [6]: 1 µg/mL (≈ 2.32 µM)
- MIC [7]: 1 µg/mL (≈ 2.32 µM)
- MIC [8]: 16 µg/mL (≈ 37.1 µM)
- MIC [9]: 1 µg/mL (≈ 2.32 µM)
- MIC [10]: 0.5 µg/mL (≈ 1.16 µM)
- MIC [11]: 0.25 µg/mL (≈ 0.579 µM)
- MIC [12]: 8 µg/mL (≈ 18.5 µM)
- MIC [13]: 16 µg/mL (≈ 37.1 µM)

SMILES: CO/N=C1/CCN(c2c(F)cc3c(=O)c(C(=O)O)cn4c3c2OC[C@@H]4C)CC1(C)CN (some centres not stated)
- MIC [1]: 128 µg/mL (≈ 296 µM)
- MIC [2]: 1 µg/mL (≈ 2.31 µM)
- MIC [3]: 128 µg/mL (≈ 296 µM)
- MIC [4]: 16 µg/mL (≈ 37 µM)
- CC50 at 48 h [5]: 177 µg/mL (≈ 409 µM)
- MIC [6]: 4 µg/mL (≈ 9.25 µM)
- MIC [7]: 8 µg/mL (≈ 18.5 µM)
- MIC [8]: 32 µg/mL (≈ 74 µM)
- MIC [9]: 128 µg/mL (≈ 296 µM)
- MIC [10]: 2 µg/mL (≈ 4.62 µM)
- MIC [11]: 1 µg/mL (≈ 2.31 µM)
- MIC [12]: 64 µg/mL (≈ 148 µM)
- MIC [13]: 64 µg/mL (≈ 148 µM)

SMILES: CO/N=C1/CCN(c2nc3c(cc2F)c(=O)c(C(=O)O)cn3C2CC2)CC1(C)CN (configuration not stated)
- MIC [1]: 32 µg/mL (≈ 76.7 µM)
- MIC [2]: 0.25 µg/mL (≈ 0.599 µM)
- MIC [3]: 32 µg/mL (≈ 76.7 µM)
- MIC [4]: 4 µg/mL (≈ 9.58 µM)
- CC50 at 48 h [5]: 177 µg/mL (≈ 423 µM)
- MIC [6]: 0.5 µg/mL (≈ 1.2 µM)
- MIC [7]: 1 µg/mL (≈ 2.4 µM)
- MIC [8]: 8 µg/mL (≈ 19.2 µM)
- MIC [9]: 0.5 µg/mL (≈ 1.2 µM)
- MIC [10]: 1 µg/mL (≈ 2.4 µM)
- MIC [11]: 0.5 µg/mL (≈ 1.2 µM)
- MIC [12]: 8 µg/mL (≈ 19.2 µM)
- MIC [13]: 8 µg/mL (≈ 19.2 µM)

SMILES: CCO/N=C1/CCN(c2c(F)cc3c(=O)c(C(=O)O)cn(C4CC4)c3c2F)CC1(C)CN (configuration not stated)
- MIC [1]: 8 µg/mL (≈ 17.8 µM)
- MIC [2]: 0.25 µg/mL (≈ 0.557 µM)
- MIC [3]: 2 µg/mL (≈ 4.46 µM)
- MIC [4]: 16 µg/mL (≈ 35.7 µM)
- CC50 at 48 h [5]: 62.5 µg/mL (≈ 139 µM)
- MIC [6]: 2 µg/mL (≈ 4.46 µM)
- MIC [7]: 2 µg/mL (≈ 4.46 µM)
- MIC [8]: 16 µg/mL (≈ 35.7 µM)
- MIC [9]: 2 µg/mL (≈ 4.46 µM)
- MIC [10]: 0.25 µg/mL (≈ 0.557 µM)
- MIC [11]: 0.125 µg/mL (≈ 0.279 µM)
- MIC [12]: 8 µg/mL (≈ 17.8 µM)
- MIC [13]: 16 µg/mL (≈ 35.7 µM)

SMILES: CO/N=C1/CCN(c2c(F)cc3c(=O)c(C(=O)O)cn(C4CC4)c3c2F)CC1(C)CN (configuration not stated)
- MIC [1]: 32 µg/mL (≈ 73.7 µM)
- MIC [2]: 0.25 µg/mL (≈ 0.575 µM)
- MIC [3]: 64 µg/mL (≈ 147 µM)
- MIC [4]: 4 µg/mL (≈ 9.21 µM)
- CC50 at 48 h [5]: 88.4 µg/mL (≈ 203 µM)
- MIC [6]: 0.5 µg/mL (≈ 1.15 µM)
- MIC [7]: 1 µg/mL (≈ 2.3 µM)
- MIC [8]: 16 µg/mL (≈ 36.8 µM)
- MIC [9]: 64 µg/mL (≈ 147 µM)
- MIC [10]: 0.25 µg/mL (≈ 0.575 µM)
- MIC [11]: 0.25 µg/mL (≈ 0.575 µM)
- MIC [12]: 16 µg/mL (≈ 36.8 µM)
- MIC [13]: 32 µg/mL (≈ 73.7 µM)

SMILES: CCO/N=C1/CCN(c2c(F)cc3c(=O)c(C(=O)O)cn(CCF)c3c2F)CC1(C)CN (configuration not stated)
- MIC [1]: 128 µg/mL (≈ 282 µM)
- MIC [2]: 4 µg/mL (≈ 8.8 µM)
- MIC [3]: 128 µg/mL (≈ 282 µM)
- MIC [4]: 64 µg/mL (≈ 141 µM)
- CC50 at 48 h [5]: 157 µg/mL (≈ 347 µM)
- MIC [6]: 16 µg/mL (≈ 35.2 µM)
- MIC [7]: 64 µg/mL (≈ 141 µM)
- MIC [8]: 128 µg/mL (≈ 282 µM)
- MIC [9]: 64 µg/mL (≈ 141 µM)
- MIC [10]: 4 µg/mL (≈ 8.8 µM)
- MIC [11]: 2 µg/mL (≈ 4.4 µM)
- MIC [12]: 64 µg/mL (≈ 141 µM)
- MIC [13]: 128 µg/mL (≈ 282 µM)
